# Screens deposited in PubChem by several laboratories.
# A selection: hits, their analogues and other compounds. The true share with any hit is near 4.6%.
# Wee1 stabilizer – Wee1 degradation inhibitors, primary screen, cell-based, HeLa, Wee1K328M-luciferase, luminescence; Wee1-like protein kinase (Homo sapiens), P30291; HeLa Luc-Wee1K328M stability; 100% = proteasome inhibitor MG132 effect; reporter increase, % at 5 µM; hit rate 1.2% among 220,000;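 active = activation above the mean of all tested compounds plus 3 SD, set per screening run, cut at about 8.8% in these data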;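 note: cells exposed to compound for 20 h before luminescence read; 0% = DMSO alone and 100% = MG132 at 30 µM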
# STAT1 activator – STAT1 signaling activators, primary screen, cell-based, HTS, luciferase reporter; NIH 3T3 STAT1-luciferase reporter, IFN-gamma, luminescence; 100% = IFN-gamma alone, no compound; activation (% of control), % at 5.5 µM; hit rate 2.6% among 200,000; AID 932, 2007;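 active = activation above the screen-wide mean activation plus 3 SD, cut at about 130% in these data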;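 note: raw ratio to IFN-gamma control signal so 100% means no change and 0% no light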
# Mdm2 ligase inh – MDM2-luciferase reporter signal enhancers, primary screen, MDM2 E3 ligase inhibitor project, cell-based, luminescence, 1536-well; hit rate 0.11% among 210,000; E3 ubiquitin-protein ligase Mdm2 (Homo sapiens), Q00987; signal enhancement, % at 5 µM; cell-based MDM2 ubiquitination luciferase reporter, 2 h; 0 = plate control, 100 = twice control, blank-subtracted;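 active = signal enhancement of 30% or more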;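 note: luminescence tracks abundance of the self-degrading MDM2-luciferase fusion protein; higher signal means inhibition of MDM2 E3 ligase activity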
#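 Material: stable MDM2–luciferase fusion reporter cells / Quantity: 2000 cells/well / Dosing: single 5 µM compound dose, 0.2% final DMSO / Buffer or medium: DMEM / Schedule: 4 h cell settling then 2 h compound exposure, 37 °C / Detection: luminescence with SteadyLite reagent, 15 min at room temperature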
# APP 5'UTR act – activators of APP 5'UTR luciferase reporter, primary screen, SH-SY5Y cells | SH-SY5Y APP 5'UTR luciferase reporter, luminescence; zero percent = DMSO vehicle wells | activation, % at 2 µM | hit rate 1% among 190,000;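 active = activation above a set limit, based on mean plus 3 SD of controls, cut at about 140% in these data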
# NF-kB expr up – activators of NF-kB expression in neurons, primary screen, cell-based, HTS; fold change at 12.5 µM; human neuronal cells, NF-kB reporter expression; active compounds read high; hit rate 1.6% among 190,000; AID 1239, 2008; in the data active = fold change above about 3.3
# p97 ATPase inh – inhibitors of human p97 ATPase, primary screen, biochemical | recombinant p97 ATPase, Kinase-Glo ATP luminescence, 3 h | inhibition, % at 8 µM | hit rate 0.42% among 220,000 | AID 1481, 2009; in the data active = inhibition above about 15%;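 note: 0% = DMSO vehicle and 100% = wells lacking enzyme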
# Target sequence (P55072 whole entry, looked up): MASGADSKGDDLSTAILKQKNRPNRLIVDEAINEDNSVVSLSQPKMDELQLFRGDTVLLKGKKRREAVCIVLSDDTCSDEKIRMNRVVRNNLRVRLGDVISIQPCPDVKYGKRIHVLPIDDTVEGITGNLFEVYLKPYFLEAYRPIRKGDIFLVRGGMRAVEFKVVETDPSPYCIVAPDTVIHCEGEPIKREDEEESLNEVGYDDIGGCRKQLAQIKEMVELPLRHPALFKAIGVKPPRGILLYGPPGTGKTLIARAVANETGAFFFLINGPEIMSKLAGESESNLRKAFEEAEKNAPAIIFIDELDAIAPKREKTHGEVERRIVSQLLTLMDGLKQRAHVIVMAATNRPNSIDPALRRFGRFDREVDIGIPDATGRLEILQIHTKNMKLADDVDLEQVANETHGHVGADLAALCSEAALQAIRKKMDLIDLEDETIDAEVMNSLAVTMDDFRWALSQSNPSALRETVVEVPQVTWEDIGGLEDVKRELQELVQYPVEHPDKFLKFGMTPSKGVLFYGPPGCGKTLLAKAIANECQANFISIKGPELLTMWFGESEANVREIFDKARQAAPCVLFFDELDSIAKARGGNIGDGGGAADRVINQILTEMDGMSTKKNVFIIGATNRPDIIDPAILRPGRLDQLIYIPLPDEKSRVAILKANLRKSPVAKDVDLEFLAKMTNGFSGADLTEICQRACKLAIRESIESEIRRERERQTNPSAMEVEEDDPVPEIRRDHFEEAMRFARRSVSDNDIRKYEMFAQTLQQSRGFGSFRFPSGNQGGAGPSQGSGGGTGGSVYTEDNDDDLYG
# The depositor's hits bear a star; / = not tested or not shown.
SMILES,Wee1 stabilizer,STAT1 activator,Mdm2 ligase inh,APP 5'UTR act,NF-kB expr up,p97 ATPase inh
Cc1nn(C(=O)CNC(=O)c2ccccc2)c(C)c1C,1,113,-3,-8,0.91,-2
Cc1ccc2nc(NC(=O)c3ccc(-c4nc5ccccc5s4)s3)sc2c1,-1,104,/,-1,0.68,4
O=C(OC1CCCCC1)c1ccc(NC(=O)C2CCCCC2)cc1,-2,102,-7,-2,0.81,-2
CCc1ccc2oc(-c3cccc(N)c3)nc2c1,-1,116,-46,110,3.9*,-4
Cc1cc(C)cc(N=Cc2c(O)c3ccccc3oc2=O)c1,-1,107,-5,1,1.3,3
COc1cc(C=O)ccc1OCc1ccc(Cl)nc1,6,136*,12,63,/,-1
O=C(Nc1ccc(Cl)cn1)c1ccc([N+](=O)[O-])o1,-2,102,3,-47,5.9*,7
Cc1csc(=NC(=O)c2ccccc2)n1C,3,127,-2,102,3.6*,-8
CC(C)(CO)CNC(=O)CCc1nnc(CCCc2ccccc2)o1,-1,106,-17,9,1.6,5
Cc1ccc2oc(-c3ccccc3C(=O)O)cc(=O)c2c1,-1,96,-1,11,0.96,4
COC(=O)c1cc(OC)c(OC)cc1N,4,101,-7,-24,0.98,7
CN(C)c1ccc(N/C=C/C(=O)c2ccc(F)cc2)cc1,-1,120,-81,67,4.6*,1
Cc1cc(C)cc(N(CCC#N)C(=O)CSC2=Nc3ccccc3C3CC=NN23)c1 (stereo not drawn),9.9*,104,2,-2,0.91,0
Cc1ccc(Nc2nc(CSc3nnc(-c4ccncc4)n3C)cs2)cc1,-2,94,-21,87,4.4*,4
CCOC(=O)COc1ccc2c(=O)cc(-c3ccccc3)oc2c1,0,/,-13,/,/,2
O=C(/C=C/c1ccco1)Nc1ccc2c(c1)OCO2,6,127,-27,120,4.6*,-5
O=C(Nc1cccc(O)c1)C(=O)Nc1ccccn1,-2,120,-78,155*,2.9,-15
Cc1[nH][nH]c(=O)c1/C=N/N1CCOCC1,-2,103,0,17,0.91,4
COc1cc(OC)nc(NC(=S)NC(=O)c2ccccc2)n1,1,89,-5,14,0.75,8
CC(O/N=C\c1ccccc1O)C(=O)Nc1ccccc1C(=O)N1CCOCC1 (stereo not drawn),-1,93,-15,16,1.4,-4
Cc1ccc(CN=C(Nc2ccccc2)NC2CCCCC2)cc1,-1,91,-11,-5,0.81,1
Cc1occc1C(=O)N/N=C/c1c[nH]c2ccccc12,7,132*,-10,143*,3,-3
Cc1ccc(OC(=O)c2ccc(S(=O)(=O)N(C)C)cc2)c(-n2nc3ccccc3n2)c1,0,114,-12,85,4.5*,-3
CCOC(=O)C1=C(N)n2c(s/c(=C\c3ccncc3)c2=O)=C(C(=O)OCC)C1c1ccncc1 (stereo not drawn),0,96,-8,-7,0.75,2
COc1ccc(C2=NN(C(=O)CSc3ncccn3)C(c3cccc(OC)c3OC)C2)cc1 (stereo not drawn),5,98,9,-2,0.97,2
SMILES,Wee1 stabilizer,STAT1 activator,Mdm2 ligase inh,APP 5'UTR act,NF-kB expr up,p97 ATPase inh
Cc1cc2cc(C)c(SCC(=O)NCc3ccco3)nc2cc1C,-4,96,31*,5,0.7,1
Cc1cc(=O)[nH]n(CCO)c1=O,-1,/,-1,/,/,6
CCOC(=O)c1ccc(CC(=O)c2ccc(O)c(O)c2O)o1,0,93,-22,-1,1.5,5
Cc1ccc2nc(SCC(=O)N3CCCC3)[nH]c2c1,0,144*,-12,115,3.2,4
CCn1c(-c2ccc(F)cc2)cnc1SCC(=O)N1CCCCC1C (stereo not drawn),-1,132*,-15,69,2.9,0
CC(Sc1nc2nn(-c3ccccc3)c(=O)c-2c2n1CCCCC2)C(N)=O (stereo not drawn),1,97,-4,-4,0.99,-4
C=CCOc1ccc(C(=O)NC2CCCCC2)cc1,0,132*,-14,23,2.1,1
CCc1ccc(C(=O)NC(=S)Nc2ccc3c(c2)OCCO3)cc1,3,146*,-17,136*,5.4*,0
O=C(Nc1nc2ccccc2[nH]1)c1ccc([N+](=O)[O-])cc1,3,116,-56,190*,3,-8
O=C(COC(=O)/C=C/c1ccccc1)NCc1ccccc1Cl,-3,103,-4,20,1.2,-1
Cc1ccc(C(=O)c2ccc(C)cc2)cc1,0,114,13,18,1,0
COc1ccc(C(C)=O)cc1COC(=O)c1cnc(Cl)c(Cl)c1,2,103,-3,-18,1,0
CCOc1ccc(/C=C/C(=O)Nc2cccc(C(C)=O)c2)cc1,1,136*,-13,25,1.5,-3
O=C(NCc1ccco1)c1ccc(COc2cc(Cl)ccc2Cl)cc1,3,112,-12,34,1.4,2
O=C(CSC1=Nc2ccccc2C2CC=NN12)Nc1ccc2c(c1)OCO2 (stereo not drawn),-2,109,1,-20,2.5,-3
CC(C)[C@H](NC(=O)NCc1ccc(F)cc1)C(=O)O,2,/,-85,/,/,0
Fc1cccc(/C=N/N=C/c2cccc(F)c2)c1,1,147*,-7,38,1.1,-3
CNS(=O)(=O)c1cccc(C(=O)OCC(=O)Nc2ccc(Cl)cc2F)c1,9.8*,/,-5,/,/,1
CCN(CC)S(=O)(=O)c1cccc(C(=O)N[C@@H](C)c2nc3ccccc3[nH]2)c1,9.9*,96,-10,-2,0.97,2
COC(=O)Cc1cc(=O)[nH]c(/N=C(\N)Nc2ccc(C(C)C)cc2)n1,-3,91,-4,12,0.85,-1
CSc1nsc(N/N=C/c2ccc3c(c2)OCO3)c1C#N,7,150*,-24,168*,3.9*,-5
O=C(Nc1cccc(C(F)(F)F)c1)c1cc(S(=O)(=O)N2CCCCC2)ccc1N1CCOCC1,-2,98,38*,13,0.91,0
